Screening results from PubChem.
VLA-4 inh: inhibition in a human VLA-4 binding assay | VLA-4 expressing cells, ligand binding flow cytometry | actives 0.2% (n = 330,000) | AID 2557 | inhibition, % (about 7 µM as worked out from the volumes in the protocol); in the data active = inhibition above about 50%
PG9 binder: binds the HIV-1 gp120 antibody PG9; TR-FRET gp120-PG9 antibody binding; inhibition, % at 6.7 µM; actives 0.43% (n = 360,000); AID 624416; in the data active = inhibition above about 8.5%
NR2E3 ag-1: agonists of human nuclear receptor NR2E3 | Q9Y5X4 | actives 0.12% (n = 320,000) | GST-NR2E3/biotin-RetCOR TR-FRET, 1536-well | inhibition of corepressor binding, % at 4.78 µM | AID 2300;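 active = percent inhibition above the cutoff of mean plus 3 SD of all tested compounds, set per screening campaign, cut at about 20% in these data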;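 note: 0% = DMSO wells and 100% = biotin wells as full block of FRET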
Target sequence (Q9Y5X4 whole entry, looked up): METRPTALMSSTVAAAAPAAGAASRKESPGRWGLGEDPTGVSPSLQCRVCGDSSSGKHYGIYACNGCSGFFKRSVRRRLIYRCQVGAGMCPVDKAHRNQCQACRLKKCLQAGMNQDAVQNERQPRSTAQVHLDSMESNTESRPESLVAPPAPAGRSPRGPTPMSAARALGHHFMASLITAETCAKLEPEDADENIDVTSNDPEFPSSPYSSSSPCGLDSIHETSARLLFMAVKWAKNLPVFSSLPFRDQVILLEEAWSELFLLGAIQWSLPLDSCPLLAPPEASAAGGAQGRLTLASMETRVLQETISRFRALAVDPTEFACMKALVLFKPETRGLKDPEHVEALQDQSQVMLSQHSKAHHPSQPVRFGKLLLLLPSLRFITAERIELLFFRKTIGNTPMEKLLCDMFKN
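Assay system: NR2E3–RetCOR corepressor complex. Quantity: 1.35 nM GST-NR2E3. Buffer or medium: pH 7.5 Tris-based buffer. Reagent: biotinylated RetCOR corepressor at 7 nM final. Schedule: 5 h at 4 °C. Detection: TR-FRET, emission read at 617 and 671 nm. Replicates: one well per compound, singlicate testing.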
NR2E3 ag-2: human photoreceptor-specific nuclear receptor agonism; CHO-S Gal4-NCOR/VP16-NR2E3 two-hybrid, luciferase; Q9Y5X4; inhibition of corepressor binding, % at 3.98 µM; actives 0.35% (n = 360,000);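 active = inhibition above the mean of all tested compounds plus 3 SD, cut at about 70% in these data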;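 note: 0% = DMSO with NR2E3 transfected cells and 100% = cells lacking NR2E3 construct; higher means lower luciferase signal from less NR2E3 corepressor binding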
NR1D1 modulator: modulates human Rev-erb alpha binding to DNA; P20393; Rev-erbα–FITC-DNA binding, fluorescence polarization, 90 min; activity, % at 10 µM; actives 0.79% (n = 370,000);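 active = activity above about 14%, limit read from the data; passing the limit was not always enough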;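 note: 0% = DMSO wells with 35 nM protein and 100% = DMSO wells with 750 nM protein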
NR2E3 ag conf: confirmation of human NR2E3 agonists; shares compounds with NR2E3 ag-2; actives 51% (n = 2,300); CHO-S mammalian two-hybrid NR2E3-NCOR, luciferase luminescence; AID 624378; inhibition, % at 3.98 µM;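 active = average inhibition above a cutoff equal to the mean inhibition of all tested compounds plus one SD, cut at about 70% in these data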;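 note: 0% = DMSO in NR2E3 cells and 100% = DMSO in cells lacking NR2E3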
VP16 counter: counter-screen for NR2E3 agonists: GAL4-VP16 reporter inhibitors | shares compounds with NR2E3 ag-2 | CHO-S GAL4-VP16 luciferase reporter, luminescence | inhibition, % at 3.98 µM | actives 29% (n = 2,300);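 active = mean inhibition above a cutoff equal to the average over all tested compounds plus one standard deviation, cut at about 70% in these data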;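 note: luciferase from a UAS reporter driven by GAL4-VP16 transactivation; 0% = DMSO with VP16-transfected cells and 100% = DMSO with cells lacking VP16; higher means less reporter light so more repression of VP16 activity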
Starred values were filed as active, the others as inactive; . = no result shown. The list is not random: actives were taken first. Their share in the collection is about 1.6%.

SMILES	VLA-4 inh	PG9 binder	NR2E3 ag-1	NR2E3 ag-2	NR1D1 modulator	NR2E3 ag conf	VP16 counter
O=C(NNc1ccc([N+](=O)[O-])cc1)c1ccccc1Cl	-1	-2	-1	6	0	.	.
CCCn1c(N)c(C(=O)CSc2nc(C)cs2)c(=O)[nH]c1=O	6	1	-5	-5	-7	.	.
COc1cc2c(cc1OC)-c1cc(Nc3ccc4c(c3)OCCO4)nc(=O)n1CC2	20	-3	3	55	-1	28	-12
Cc1c(C#N)c2ncn(CCCN(C)C)c(=O)c2n1-c1ccccc1	10	0	2	90*	1	-9	-10
COc1ccc(C[C@@H]2OC3(C=CC(=O)C=C3)O[C@H]2Cc2ccc(OC)cc2)cc1	.	.	.	97*	.	96*	54
CCOC(=O)C1=C[C@@H](C(C)(C)C)N(S(=O)(=O)c2ccc([N+](=O)[O-])cc2)[C@H]1c1ccccc1	.	-2	.	70*	0	45	32
c1ccc(-c2nnc(-c3ccccn3)nc2NC2CCCCC2)cc1	14	-1	-3	55	-1	60	17
CSc1cc(-c2ccccc2)n(Cc2c(Cl)cccc2Cl)c(=O)c1C#N	13	-1	-2	12	13	.	.
O=C(CCc1nc(-c2ccccc2F)no1)NCCc1ccccc1F	.	.	.	.	4	.	.
CC1=C(C)/C(=N\OS(=O)(=O)c2ccc(C)cc2)C=CC1=O	5	0	-1	71*	-2	8	4
O=C(Nc1cccc(-c2ccc(N3CCOCC3)nn2)c1)c1ccc(Cl)cc1	4	3	-1	-45	0	.	.
C=CCOc1ccccc1CNc1ccc2c(c1)OCCO2	-16	.	-3	49	.	49	-8
N#C/C(=C/c1ccc(Sc2nc3ccccc3[nH]2)o1)c1ccccc1F	2	-2	0	62	0	78*	63
CC1CCCC/C1=N\NC(=S)NCCc1ccccc1 (centres undefined)	13	1	-1	50	3	-7	-5
C=CCSc1nc2ccccc2n1C(=O)/C=C/c1cc(OC)c(OC)c(OC)c1	15	0	1	57	-2	69	-1
O=C(NCc1ccccc1CN1CCCC1)c1cccc(N2CCCC2=O)c1	22	1	6	78*	-2	-7	-9
COc1cc(OC)cc(C(=O)N=c2sc3ccccc3n2C)c1	-12	2	2	-30	16	.	.
FC(F)(F)c1nc(N2CCCC2)ncc1-c1nnnn1-c1ccccc1	-21	0	-3	65	-3	75*	60
C=CCNC(=S)N/N=C(\C)c1ccccn1	5	-2	-1	84*	1	6	12
Cc1ccc(OCc2nnc(SCc3nc4ccccc4[nH]3)n2Cc2ccco2)cc1	8	-1	-5	49	3	66	65
CCn1c(=O)cc(SCC(=O)Nc2ccc(C)cn2)c2ccccc21	4	23*	-5	74*	-3	95*	17
CCOCCOC(=O)c1[nH]c2c(c1C)C(=O)CC(c1cc(OC)c(OC)c(OC)c1)C2 (centres undefined)	5	-1	-6	64	0	19	28
FC(F)(F)c1cccc(Sc2cc(C(F)(F)F)nc(-c3ccccn3)n2)c1	-20	4	0	-3	-2	.	.
CCOC(=O)c1ccc(NS(=O)(=O)c2cc3c4c(c2)CCN4C(=O)CC3)cc1	7	0	-2	63	7	22	28
CC(=O)CC[C@@H]1CC[C@]2(CCCN(S(=O)(=O)C3CCCCC3)C2)O1	.	.	.	.	-2	.	.
SMILES	VLA-4 inh	PG9 binder	NR2E3 ag-1	NR2E3 ag-2	NR1D1 modulator	NR2E3 ag conf	VP16 counter
Cc1nc(NC(C)c2ccccc2)c2oc3ccccc3c2n1 (centres undefined)	9	0	0	62	0	81*	66
CCOC(=O)c1ccc(S(=O)(=O)Nc2ccc3cn[nH]c3c2)cc1	-7	0	1	62	-3	48	56
CCOc1cc(NC(=S)Nc2ccc(Cl)cc2)c(OCC)cc1NC(C)=O	-6	-2	-1	-13	-7	.	.
COc1ccc(C#Cc2ccc3c(c2)[C@H]2[C@H](CCN2S(=O)(=O)c2ccccc2F)[C@H](CO)N3C)cc1	.	.	.	.	2	.	.
COc1cccc(CNC(=O)[C@@H]2CCCN2C(=O)[C@H]2CCCCN2C(=O)c2cccc3ccccc23)c1	.	.	.	86*	.	81*	63
S=c1nc2ccccc2c2nc(-c3ccccc3Br)[nH]n12	-5	0	7	78*	-3	-9	-12
CCOC(=O)N1CCC(NC(=O)C2CCCN(Cc3nc(-c4cccc(C)c4)oc3C)C2)CC1 (centres undefined)	2	-1	1	75*	-2	76*	68
C1=C(CCNc2ncnc3c2[nH]c2ccccc23)CCCC1	0	-1	0	74*	-1	97*	81*
COCCCNC(=O)C[C@H]1C[C@@]2(C(=O)OC)C(=C[C@H](COCc3ccccc3)O[C@@H]2C)N(Cc2ccccc2)C1=O	.	.	.	.	3	.	.
CC1(C)CC(=O)C=C(Nc2ccccc2NC(=O)c2cccc(F)c2F)C1	.	.	.	.	-5	.	.
N=C1SCC(=O)N1c1ncc(Cc2ccccc2Cl)s1	.	-2	.	100*	-2	90*	26
Cc1nn(-c2ccc3ccccc3c2)c(=O)c2ccccc12	-2	0	-2	-126	4	.	.
CCCCCCCCCn1c2c(c(=N)c3c1CCC3)CCC2	-2	.	1	101*	.	99*	92*
O=C(c1cc(S(=O)(=O)N2CCN(c3ccccc3)CC2)ccc1Cl)N1CCCC(C(F)(F)F)C1 (centres undefined)	20	-1	2	82*	5	92*	76*
O=C(NCc1ccncc1)c1cccc(S(=O)(=O)N2CCc3ccccc32)c1	25	-1	0	53	-3	34	36
COc1ccc(/C=C/c2cc(C(F)(F)F)[nH]c(=O)n2)cc1OC	-2	-6	4	53	-1	64	-3
O=c1/c(=C/c2ccc(O)cc2)sc2n1CCCN=2	6	-3	-2	-39	-6	.	.
c1cc(CNc2ccc3c(c2)OCCO3)ccn1	6	-1	-4	62	-6	-4	-2
O=C(CSc1nc2ccccc2[nH]1)NN=Cc1c(F)cccc1Cl	.	.	.	.	0	.	.
CSc1nc2c(=O)[nH]cnc2s1	.	1	.	.	-8	.	.
COc1cccc(NC(=O)CN(c2ccc(C)cc2)S(=O)(=O)c2c(C)nn(C)c2C)c1	10	-1	1	-33	-1	.	.
CCOc1ccc(NC(=O)c2cn(-c3ccc(OCC)cc3)c(=O)c3cc(OC)c(OC)cc23)cc1	-7	0	-5	-2	-3	.	.
O=C1C(=O)N(c2nccs2)C(c2ccccc2F)/C1=C(\O)c1ccc2c(c1)OCCO2 (centres undefined)	8	8	12	93*	-6	92*	64
CCc1nc(N)c(C#N)c(-c2ccc(F)cc2)c1C	1	1	1	-13	-4	.	.
Cc1ccc(C(=O)NN2C(=O)/C(=C/c3cn(C)c4ccccc34)SC2=S)cc1	-4	-2	2	-7	9	.	.
Cc1ccc2c(c1)nnn2C1CCN(S(=O)(=O)c2ccc(C(=O)N3C(C)CCCC3C)cc2)CC1 (centres undefined)	5	-3	-1	71*	-1	89*	71*
COc1cc(C)c(NC(=O)COc2cccc3c2OC(C)(C)C3)cc1OC	32	.	-4	62	.	10	41
